Measured values of several laboratories.
Lines come from different studies, so protocols differ.

CCN(CC)CCCOc1ccc2c(=O)c3c([nH]c2c1)CCCC3  solubility (absorbance; aqueous buffer; 90 min, pH 7.4): > 500 µM
Cc1ncc(-c2cc3cc(-c4c(C)ccc(O)c4C)cnc3[nH]2)cn1  solubility (aqueous buffer; 24 h, pH 7.4): < 1.56 µM
O=c1c2ccc(Oc3ccc(OC(F)(F)F)cc3)cc2[nH]c2ccc(Cl)c(F)c12  solubility (absorbance; aqueous buffer; 90 min, pH 7.4): < 3.12 µM
c1ccc(Oc2ccc(Nc3c4c(nc5ccccc35)CCC4)cc2)cc1  solubility (simulated gastric fluid; 30 min, pH 2, acidic): 25 to 50 µg/mL
CCOC(=O)C1=C(CN2CCC[C@@H]2C(=O)Nc2ccc(B(O)O)cc2)NC(c2nccs2)=N[C@H]1c1ccc(F)cc1Br  solubility (HPLC; aqueous buffer; pH 2): 257 µg/mL
O=C(O)c1cc(-c2ccc(-n3ccnn3)cc2)c2ccc(-c3ccc(C(F)(F)F)cc3)cc2c1  solubility (aqueous buffer; pH 4): 0.19 µg/mL
CCCN(CCC)CCCOc1ccc2c(=O)c3c([nH]c2c1)CCCC3  solubility (absorbance; aqueous buffer; 90 min, pH 7.4): > 500 µM
c1cc(-c2ccc3ncnc(Nc4ncco4)c3c2)nc(N2CCOCC2)n1  solubility (aqueous buffer; pH 7.4, 25 °C): 3 µM
O=C(O)c1cc(-c2ccc(-n3ccnn3)cc2)cc(-n2cc(-c3ccc(C(F)(F)F)cc3)nn2)c1  solubility (aqueous buffer; pH 7.4): 7.6 µg/mL
CNS(=O)(=O)c1ccc(Nc2ncc(C(F)(F)F)c([C@H]3CC[C@](C)(O)CC3)n2)c(C)c1  solubility (PBS; 2 h, pH 7.4): 0.4 µM
CCOC(=O)C1=C(CN2CCOCC2)NC(c2nccs2)=NC1c1ccc(F)cc1Br (centres unmarked)  solubility (HPLC; aqueous buffer; pH 7.4): < 1 µg/mL
O=C(CCCCCCC(=O)Nc1ccccc1)NO  solubility (water): 720 µg/mL
CC(C)N(c1ccc(C#N)cc1)c1ccc(NC(=O)CN(C)c2ccccc2N2CCCC2=O)cn1  solubility (PBS; pH 7.4): 40 µM
Cn1cc(Nc2ncnc3ccc(-c4cccc(N5CCOCC5)c4)cc23)cn1  solubility (aqueous buffer; pH 7.4, 25 °C): 1.5 µM
CCN(c1ccc(C)cc1)c1ccc(NC(=O)CN(C)c2ccccc2N2CCCC2=O)cn1  solubility (PBS; pH 7.4): 3.4 µM
Clc1cccc(Nc2ncnc3ccc(-c4cccc(N5CCOCC5)c4)cc23)c1  solubility (aqueous buffer; pH 7.4, 25 °C): 12 µM
CC[C@H]1OC(=O)[C@H](C)[C@@H](O[C@H]2C[C@@](C)(OC)[C@@H](O)[C@H](C)O2)[C@H](C)[C@@H](O[C@@H]2O[C@H](C)C[C@H](N(C)C)[C@H]2O)[C@](C)(O)C[C@@H](C)C(=O)[C@H](C)[C@@H](O)[C@]1(C)O  solubility (aqueous buffer; 18 h, pH 7.4): 664 µM
Clc1ccc(Nc2ncnc3ccc(-c4cccc(N5CCOCC5)c4)cc23)cc1  solubility (aqueous buffer; pH 7.4, 25 °C): < 0.4 µM
OCc1ccc(-c2nn(Cc3ccccc3)c3ncccc23)o1  solubility (aqueous buffer; 6 h, pH 7.4): > 45 µg/mL
CCCN1C(=O)COc2ccc(S(=O)(=O)Nc3cc(OC)ccc3OC)cc21  solubility (PBS; 8 h, pH 7.4): 100 µM
CC(C)(C(=O)O)[C@H](NC(=O)Cc1cccc(I)c1)c1ccc2oc(=O)[nH]c2c1  solubility (aqueous buffer; pH 6.8): > 700 µM
COc1ncccc1Cn1nc(-c2ccc(CO)o2)c2ccccc21  solubility (aqueous buffer; 6 h, pH 7.4): > 33 µg/mL
COc1ccc(Oc2ccc3c(=O)c4c(F)cc(Cl)cc4[nH]c3c2)cc1  solubility (absorbance; aqueous buffer; 90 min, pH 7.4): < 3.12 µM
Cc1ccc(Nc2cnnc3ccc(-c4ccc(N5CCN(C)CC5)cc4)cc23)cn1  solubility (aqueous buffer; pH 7.4, 25 °C): 60 µM
O=[N+]([O-])c1ccc(Nc2ncnc3ccc(-c4cccc(N5CCOCC5)c4)cc23)cc1C(F)(F)F  solubility (aqueous buffer; pH 7.4, 25 °C): < 0.4 µM
O=c1c2ccc(OCc3ccc(C(F)(F)F)cc3)cc2[nH]c2cc(Cl)cc(F)c12  solubility (absorbance; aqueous buffer; 90 min, pH 7.4): < 3.12 µM
OCc1ccc(-c2nn(Cc3cccnc3)c3cccnc23)o1  solubility (aqueous buffer; 6 h, pH 7.4): > 30 µg/mL
Cc1ccccc1CN1C(=O)C2=C(CCN(Cc3ccccc3)C2)N2CCN=C12  solubility (shake flask; aqueous buffer; pH 5): 6020 µg/mL
CC(=O)O[C@@H]1CC[C@@]2(C)[C@@H](CC[C@]3(C)[C@@H]2C(=O)C=C2[C@@H]4[C@@H](C)[C@H](C)CC[C@]4(C)CC[C@]23C)[C@@]1(C)C(=O)O  solubility (PBS; pH 7.4): 6.45 µg/mL
O=C(Nc1ccc(OC(F)(F)F)cc1)N[C@H]1CC[C@H](Oc2ccc(C(=O)O)cc2)CC1  solubility (simulated gastric fluid; 1 h, pH 1, 37 °C, acidic): 0.0008 µg/mL
CC1(CNc2nc(-c3cccs3)nc(Cl)c2-c2c(F)cc(N)cc2F)COC1  solubility (mass spectrometry; PBS; pH 7.4): 46 µM
Cc1ccc(Oc2ccc(NC(=O)COc3ccccc3N3CCCC3=O)cc2)cc1  solubility (PBS; pH 7.4): 4.2 µM
OCc1ccc(-c2nn(Cc3ccccn3)c3ccccc23)o1  solubility (aqueous buffer; 6 h, pH 7.4): > 45 µg/mL
Cc1ccc(N(C)c2ccc(NC(=O)CN(C)c3ccccc3N3CCCC3=O)cn2)cc1  solubility (PBS; pH 7.4): 44 µM
CNS(=O)(=O)c1ccc(Nc2ncc(C(F)(F)F)c(N3CCC(C)(O)CC3)n2)c(C)c1  solubility (FaSSIF; 2 h): 26 µM
COc1cccc(Cn2nc(-c3ccc(CO)o3)c3ccccc32)c1  solubility (aqueous buffer; 6 h, pH 7.4): 1 µg/mL
Cc1ccc(Oc2ccc(NC(=O)CNc3ccccc3N3CCCC3=O)cc2)cc1  solubility (PBS; pH 7.4): 9.1 µM
OCc1ccc(-c2nn(Cc3ccccc3)c3ccncc23)o1  solubility (aqueous buffer; 6 h, pH 7.4): > 45 µg/mL
CN1CCC(Nc2ncnc3ccc(-c4cccc(N5CCOCC5)c4)cc23)CC1  solubility (aqueous buffer; pH 7.4, 25 °C): 928 µM
Cc1cc(-c2ccnc3[nH]cc(F)c23)cc(F)c1[C@@]1(O)[C@H](C)CN(C(=O)CN)C[C@@H]1C  solubility (aqueous buffer): 11.9 µg/mL
Cc1cc(/C=C/C#N)cc(C)c1Nc1ccnc(Nc2ccc(C#N)cc2)n1  solubility (water; 24 h, 37 °C): 0.2 µg/mL
COc1cc(NC(=O)Cn2cc(Cl)c3ccc(-c4cnn(C)c4)cc32)cc(OC)c1OC  solubility (PBS; pH 7.4): < 2.7 µM
c1cc(-c2ccc3ncnc(Nc4ncco4)c3c2)cc(N2CC3(COC3)C2)c1  solubility (aqueous buffer; pH 7.4, 25 °C): 3 µM
COc1ccccc1Cn1nc(-c2ccc(CO)o2)c2ccccc21  solubility (aqueous buffer; 6 h, pH 7.4): 1 µg/mL
